Structures can show the parent of a compound that is named as a salt.

The text below walks through data of paper PMC4259821 (European journal of pharmacology, 2014).

Test [1] has as its system ICSS in rats. The test can be described thus: Intracranial self-stimulation. The format is in vivo, rat. As to conditions: i.p.
Test [2] deals with T1, 5HT1A (Homo sapiens, UniProt P08908).
T1 sequence (P08908 1-422): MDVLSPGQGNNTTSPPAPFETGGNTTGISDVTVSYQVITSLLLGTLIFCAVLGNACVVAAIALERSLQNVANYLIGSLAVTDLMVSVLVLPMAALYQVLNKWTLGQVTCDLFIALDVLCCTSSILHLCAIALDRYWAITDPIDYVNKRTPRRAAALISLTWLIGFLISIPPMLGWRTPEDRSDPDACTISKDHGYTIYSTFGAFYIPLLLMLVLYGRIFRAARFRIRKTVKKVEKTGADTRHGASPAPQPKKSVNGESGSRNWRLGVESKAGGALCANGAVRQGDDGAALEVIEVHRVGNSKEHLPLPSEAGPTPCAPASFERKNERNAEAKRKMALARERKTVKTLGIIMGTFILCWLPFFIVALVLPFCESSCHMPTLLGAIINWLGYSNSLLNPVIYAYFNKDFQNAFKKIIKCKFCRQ
In words: Calcium mobilization assay, 5-HT1A. Format: cell-based. The method, boiled down:
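CHO-Gα16 cells stably expressing human 5-HT1A, plated overnight at 25,000 cells/well in Ham's F12 with 10% FBS. Calcium 5 dye (1:40) in HBSS, 20 mM HEPES, 2.5 mM probenecid, pH 7.4, for 45 min at 37°C. Agonist mode: compound added at 10 s, fluorescence read 90 s. Antagonist mode: 15 min compound pretreatment, then EC50–EC80 5-HT. Three-parameter logistic fit.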
A general note: A change in cytosolic calcium serves as a functional read-out for many receptors and channels.

For test [3], the target named is 5HT2A (Homo sapiens, UniProt P28223). The test can be described thus: Calcium mobilization assay, 5-HT2A. The format is cell-based. The method, boiled down: (§1)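 Stable human 5-HT2A or 5-HT2B HEK293 cells were plated overnight on PEI-coated plates at 40,000 or 35,000 cells/well in DMEM-HG, 10% FBS, 15 mM HEPES. Calcium 5 dye was loaded for 45 min at 37°C in HBSS/HEPES/probenecid, pH 7.4. Antagonist mode used 15 min compound pretreatment, then EC50–EC80 5-HT. Peak fluorescence change was fit to a three-parameter logistic.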
Chain of 5HT2A (P28223 whole entry): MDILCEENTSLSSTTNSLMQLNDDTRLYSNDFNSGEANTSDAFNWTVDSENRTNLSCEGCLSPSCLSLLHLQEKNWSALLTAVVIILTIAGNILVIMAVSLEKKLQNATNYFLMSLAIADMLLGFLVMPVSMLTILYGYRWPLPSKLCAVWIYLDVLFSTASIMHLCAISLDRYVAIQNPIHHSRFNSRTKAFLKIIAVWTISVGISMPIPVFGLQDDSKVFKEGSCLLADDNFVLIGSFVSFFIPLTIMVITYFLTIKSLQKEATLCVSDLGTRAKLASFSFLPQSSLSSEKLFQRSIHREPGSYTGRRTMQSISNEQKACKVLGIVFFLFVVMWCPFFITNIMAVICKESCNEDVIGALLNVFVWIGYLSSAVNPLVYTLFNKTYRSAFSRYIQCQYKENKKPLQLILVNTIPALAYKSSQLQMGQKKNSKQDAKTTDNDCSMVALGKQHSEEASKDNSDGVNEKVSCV

Test [4] concerns the target 5HT2B (Homo sapiens, UniProt P41595). The test can be described thus: Calcium mobilization assay, 5-HT2B. The format is cell-based. The gist of the method:
as §1

The target of test [5] is T2, hTAAR1 (Homo sapiens, UniProt Q96RJ0).
T2 sequence (Q96RJ0 1-339): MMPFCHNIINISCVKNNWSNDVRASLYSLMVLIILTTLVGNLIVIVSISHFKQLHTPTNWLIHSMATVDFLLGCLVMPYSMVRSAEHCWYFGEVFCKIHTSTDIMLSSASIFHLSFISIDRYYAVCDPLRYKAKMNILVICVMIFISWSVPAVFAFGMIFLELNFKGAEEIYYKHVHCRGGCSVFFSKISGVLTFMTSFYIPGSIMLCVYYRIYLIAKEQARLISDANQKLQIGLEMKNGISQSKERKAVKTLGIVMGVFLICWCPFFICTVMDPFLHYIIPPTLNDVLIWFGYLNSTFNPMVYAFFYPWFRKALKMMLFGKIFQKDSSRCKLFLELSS
In words: hTAAR1 cAMP assay. The format is cell-based. For orientation: Cyclic AMP is a second messenger, typically raised through Gs and lowered through Gi signalling.

Test [6] deals with CB1 (Homo sapiens, UniProt P21554). The test can be described thus: Calcium mobilization assay, CB1. Format: cell-based.
Chain of CB1 (P21554 whole entry): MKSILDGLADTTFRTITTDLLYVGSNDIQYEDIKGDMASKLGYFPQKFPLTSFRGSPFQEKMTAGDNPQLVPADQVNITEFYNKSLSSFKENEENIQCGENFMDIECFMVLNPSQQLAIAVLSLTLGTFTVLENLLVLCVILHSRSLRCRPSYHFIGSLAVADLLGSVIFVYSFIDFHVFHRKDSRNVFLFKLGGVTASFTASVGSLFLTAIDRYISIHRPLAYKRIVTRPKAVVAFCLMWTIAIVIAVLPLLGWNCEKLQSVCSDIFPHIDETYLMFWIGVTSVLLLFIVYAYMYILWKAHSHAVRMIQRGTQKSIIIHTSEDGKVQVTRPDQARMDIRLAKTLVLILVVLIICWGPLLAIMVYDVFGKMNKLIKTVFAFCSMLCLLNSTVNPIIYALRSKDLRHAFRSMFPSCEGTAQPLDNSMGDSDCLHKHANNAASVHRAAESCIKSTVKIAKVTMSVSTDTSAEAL
Test [7] addresses CB2 (Homo sapiens, UniProt P34972). In words: Calcium mobilization assay, CB2. Format: cell-based.
Test [8] has as its target mu opioid receptor (Homo sapiens, UniProt P35372). The test can be described thus: Calcium mobilization assay, mu opioid receptor. Format: cell-based.
The target of test [9] is delta opioid receptor (Homo sapiens, UniProt P41143). The test can be described thus: Calcium mobilization assay, delta opioid receptor. Format: cell-based.
Chain of delta opioid receptor (P41143 whole entry): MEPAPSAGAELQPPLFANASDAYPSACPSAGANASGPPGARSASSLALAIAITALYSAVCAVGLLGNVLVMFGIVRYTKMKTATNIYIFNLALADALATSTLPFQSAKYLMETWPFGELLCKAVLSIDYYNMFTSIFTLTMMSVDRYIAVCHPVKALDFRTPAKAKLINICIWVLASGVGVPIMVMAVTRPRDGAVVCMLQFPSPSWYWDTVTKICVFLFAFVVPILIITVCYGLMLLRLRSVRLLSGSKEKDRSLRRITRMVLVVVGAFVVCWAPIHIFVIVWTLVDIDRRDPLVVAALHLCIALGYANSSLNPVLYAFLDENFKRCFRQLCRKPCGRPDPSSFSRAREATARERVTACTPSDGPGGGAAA
The target in test [10] is kappa opioid receptor (Homo sapiens, UniProt P41145). The test can be described thus: Calcium mobilization assay, kappa opioid receptor. The format is cell-based.
Chain of kappa opioid receptor (P41145 whole entry): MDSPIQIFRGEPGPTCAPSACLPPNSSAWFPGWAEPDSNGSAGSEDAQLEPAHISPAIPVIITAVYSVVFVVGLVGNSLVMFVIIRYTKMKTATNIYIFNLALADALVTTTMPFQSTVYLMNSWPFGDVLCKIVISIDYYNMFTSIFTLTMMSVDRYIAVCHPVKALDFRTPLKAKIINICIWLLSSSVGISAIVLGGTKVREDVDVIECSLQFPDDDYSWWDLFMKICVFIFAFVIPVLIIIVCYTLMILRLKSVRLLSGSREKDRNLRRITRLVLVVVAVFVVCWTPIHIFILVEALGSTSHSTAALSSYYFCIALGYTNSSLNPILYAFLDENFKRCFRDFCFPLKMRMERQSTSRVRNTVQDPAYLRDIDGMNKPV
The target of test [11] is T3, APJ (Apelin) (Homo sapiens, UniProt P35414).
T3 sequence (P35414 1-380): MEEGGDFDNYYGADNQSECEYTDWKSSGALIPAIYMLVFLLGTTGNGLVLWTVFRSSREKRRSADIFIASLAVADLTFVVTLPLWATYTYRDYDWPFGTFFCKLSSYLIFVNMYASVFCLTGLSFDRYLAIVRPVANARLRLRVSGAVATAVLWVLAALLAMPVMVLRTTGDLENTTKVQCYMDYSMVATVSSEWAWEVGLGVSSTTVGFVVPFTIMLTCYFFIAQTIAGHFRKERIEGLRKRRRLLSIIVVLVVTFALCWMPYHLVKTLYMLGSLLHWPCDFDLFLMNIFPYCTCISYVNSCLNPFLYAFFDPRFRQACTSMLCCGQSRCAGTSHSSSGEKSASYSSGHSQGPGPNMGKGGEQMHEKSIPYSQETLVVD
In words: Calcium mobilization assay, APJ. Format: cell-based. The method, boiled down: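 CHO-Gα16-APJ cells were plated overnight at 30,000 cells/well in DMEM/F12 with 10% FBS and loaded with Calcium 5 dye for 45 min at 37°C. Compound dilutions contained BSA/DMSO: 2.25% BSA/9% DMSO for pretreatment, 0.25% BSA/1% DMSO for treatment. Antagonist mode: 15 min pretreatment, then EC50–EC80 apelin. Fluorescence was read on FLIPR or FlexStation. EC50/IC50 came from a three-parameter logistic fit.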

Test [12] concerns the target CaV 3.1 (Homo sapiens, UniProt O43497). The test can be described thus: Calcium voltage channel 3.1 calcium mobilization assay. Format: cell-based.
Test [13] has as its target CaV 3.2 (Homo sapiens, UniProt O95180). In words: Calcium voltage channel 3.2 calcium mobilization assay. Format: cell-based.
Test [14] has as its target TRPV1 (Homo sapiens, UniProt Q8NER1). The test can be described thus: Calcium mobilization assay, TRPV1. Format: cell-based. The gist of the method:
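HEK293 cells stably expressing human TRPV1, plated overnight at 30,000 cells/well on PEI-coated plates in DMEM-HG with 10% FBS. Calcium 5 dye in HBSS, 20 mM HEPES, 2.5 mM probenecid, pH 7.4, for 45 min at 37°C. Antagonist mode: 15 min compound pretreatment, then EC50–EC80 capsaicin. Agonist mode: compound added directly. Three-parameter logistic fit.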

Test [15] has as its system NPS receptors. The test can be described thus: In vitro calcium mobilization assay, NPS receptor antagonism. The format is cell-based. As to conditions: vs 13 receptors and ion channels of Table 1.
Test [16] deals with NPS receptors. As to conditions: calcium mobilization; ref Zhang et al., 2008; cited from earlier work.
Test [17] has as its system food-maintained responding. As to conditions: rats, ref Schmoutz et al., 2012, cited from earlier work.
The subject of test [18] is cocaine self-administration. As to conditions: rats; 5–30 mg/kg i.p.; ref Schmoutz et al., 2012; cited from earlier work.

Chain of 5HT2B (P41595 whole entry): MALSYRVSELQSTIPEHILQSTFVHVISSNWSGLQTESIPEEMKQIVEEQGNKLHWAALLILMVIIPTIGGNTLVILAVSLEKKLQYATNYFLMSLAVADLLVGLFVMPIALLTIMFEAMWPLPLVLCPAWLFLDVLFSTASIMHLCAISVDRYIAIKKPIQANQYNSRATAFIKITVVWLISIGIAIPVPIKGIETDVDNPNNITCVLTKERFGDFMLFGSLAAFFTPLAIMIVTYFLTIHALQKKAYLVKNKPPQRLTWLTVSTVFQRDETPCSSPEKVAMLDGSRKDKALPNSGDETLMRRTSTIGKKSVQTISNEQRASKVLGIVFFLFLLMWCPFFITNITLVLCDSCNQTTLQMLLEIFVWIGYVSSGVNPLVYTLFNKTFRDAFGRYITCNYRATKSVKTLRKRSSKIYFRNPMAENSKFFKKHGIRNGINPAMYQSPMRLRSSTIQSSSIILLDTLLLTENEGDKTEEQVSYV
Chain of CB2 (P34972 whole entry): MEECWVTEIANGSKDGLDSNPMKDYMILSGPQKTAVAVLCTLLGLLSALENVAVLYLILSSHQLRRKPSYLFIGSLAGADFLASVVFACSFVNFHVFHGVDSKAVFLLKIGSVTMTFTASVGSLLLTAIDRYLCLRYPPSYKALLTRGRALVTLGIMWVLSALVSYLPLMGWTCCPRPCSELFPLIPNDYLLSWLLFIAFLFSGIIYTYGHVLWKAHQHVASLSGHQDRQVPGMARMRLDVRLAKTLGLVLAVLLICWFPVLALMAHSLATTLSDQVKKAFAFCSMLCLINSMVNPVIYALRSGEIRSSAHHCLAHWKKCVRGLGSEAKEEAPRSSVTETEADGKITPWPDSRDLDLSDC
Chain of TRPV1 (Q8NER1 whole entry): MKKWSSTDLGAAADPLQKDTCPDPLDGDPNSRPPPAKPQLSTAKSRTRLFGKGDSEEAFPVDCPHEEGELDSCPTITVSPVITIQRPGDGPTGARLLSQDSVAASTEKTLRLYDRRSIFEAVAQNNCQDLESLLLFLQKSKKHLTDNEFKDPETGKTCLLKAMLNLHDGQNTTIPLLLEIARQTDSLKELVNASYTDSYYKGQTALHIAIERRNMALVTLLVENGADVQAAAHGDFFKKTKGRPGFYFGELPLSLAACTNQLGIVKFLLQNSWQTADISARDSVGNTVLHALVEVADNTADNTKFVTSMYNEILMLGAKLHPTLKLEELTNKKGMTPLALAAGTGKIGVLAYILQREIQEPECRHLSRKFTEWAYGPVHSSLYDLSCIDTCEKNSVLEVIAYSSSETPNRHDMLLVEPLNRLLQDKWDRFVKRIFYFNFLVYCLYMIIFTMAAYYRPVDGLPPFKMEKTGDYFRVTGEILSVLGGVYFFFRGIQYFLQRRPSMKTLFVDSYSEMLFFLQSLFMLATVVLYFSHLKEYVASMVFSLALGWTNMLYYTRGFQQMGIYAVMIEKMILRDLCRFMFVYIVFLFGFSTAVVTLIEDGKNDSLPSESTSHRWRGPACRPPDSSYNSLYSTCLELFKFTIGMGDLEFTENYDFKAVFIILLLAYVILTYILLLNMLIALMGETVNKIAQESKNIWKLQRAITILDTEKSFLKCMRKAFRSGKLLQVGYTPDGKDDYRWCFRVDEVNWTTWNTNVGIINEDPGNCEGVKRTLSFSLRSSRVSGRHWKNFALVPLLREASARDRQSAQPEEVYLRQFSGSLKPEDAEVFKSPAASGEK
Chain of mu opioid receptor (P35372 whole entry): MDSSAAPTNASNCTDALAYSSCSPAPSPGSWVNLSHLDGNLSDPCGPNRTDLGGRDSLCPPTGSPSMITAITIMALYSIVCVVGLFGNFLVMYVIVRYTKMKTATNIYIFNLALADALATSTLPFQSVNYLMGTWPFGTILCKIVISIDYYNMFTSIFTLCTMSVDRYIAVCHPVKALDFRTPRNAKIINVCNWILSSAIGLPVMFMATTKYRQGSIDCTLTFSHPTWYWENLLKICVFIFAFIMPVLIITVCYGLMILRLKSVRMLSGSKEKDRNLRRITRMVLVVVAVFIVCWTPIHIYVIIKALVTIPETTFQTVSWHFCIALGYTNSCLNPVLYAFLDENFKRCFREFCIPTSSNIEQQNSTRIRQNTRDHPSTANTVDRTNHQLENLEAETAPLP

As to `COC(=O)[C@H]1[C@@H](OC(=O)c2ccccc2)C[C@@H]2CC[C@H]1N2C` [Cocaine, (−)-Cocaine HCl, reference compound], the “Effect on ICSS, drug alone” value in [1] (10 mg/kg cocaine) is on record as “facilitated ICSS across a broad range of six frequencies (1.75–2.0 log Hz)”.

A word on the EC50: it is the concentration needed to bring the measured effect to its halfway point. The term IC50 denotes the midpoint of a concentration-inhibition curve. Regarding `O=C(NCCN1CCCCC1)N1CCN2C(=O)OC(c3ccccc3)(c3ccccc3)C2C1` (stereo not shown) [RTI-118, 3-oxo-1,1-diphenyl-N-(2-(piperidin-1-yl)ethyl)tetrahydro-1H-oxazolo[3,4-a]pyrazine-7(3H)-carboxamide], the EC50 in test [2], in test [3], in test [4], in test [5], in test [6] and in test [7] was more than 10 µM each time. Moreover, the EC50 in test [8], in test [9], in test [10], in [11] and in [14] was more than 10 µM in each case. The IC50 in [2], in test [3], in test [4], in test [5], in test [6] and in test [7] was more than 10 µM in each case. Moreover, the IC50 in test [8], in test [9], in test [10], in test [11], in test [12] and in test [13] was more than 10 µM throughout. Further, the IC50 in test [14] was more than 10 µM. Besides, the “Selectivity for NPS receptors relative to the other targets” value in test [15] was “at least 100 fold”. Moreover, the “Effect on ICSS, drug alone” value is recorded as “significantly increased ICSS at one frequency (1.9 log Hz)” in test [1] (10 mg/kg RTI-118); “significantly decreased ICSS at only one frequency (2.05 log Hz)” in test [1] (32 mg/kg RTI-118, first group of rats); “did not significantly alter ICSS at any frequency” in [1] (32 mg/kg RTI-118, second group of rats (MDPV study)); “had little effect on ICSS” in test [1] (low doses of 3.2–10 mg/kg RTI-118). The “Effect of pretreatment on MDPV-induced facilitation of ICSS” value in test [1] (32 mg/kg RTI-118 + 3.2 mg/kg MDPV) is on record as “did not alter MDPV-induced facilitation of ICSS”. For the same compound, the “Effect of pretreatment on cocaine-induced facilitation of ICSS” value in test [1] (pretreatment + 10 mg/kg cocaine vs vehicle + 10 mg/kg cocaine) is on record as “attenuation of cocaine effects was statistically significant only at the highest RTI-118 dose (32 mg/kg)”. Also, the “Ke value as an antagonist at NPS receptors” value in test [16] is 109 ± 23 nM. The “Reduction in rates of food-maintained responding” value in test [17] (30 mg/kg) was “up to 20%”. For the same compound, the “Effect on rates of food-maintained responding” value in [17] (doses up to 20 mg/kg IP) is reported as “had no effect on rates of food-maintained responding”. The “Effect on cocaine self-administration” value in test [18] was “dose-dependent and nearly complete elimination of cocaine self-administration”.

Turning to `CCCC(C(=O)c1ccc2c(c1)OCO2)N1CCCC1.Cl` (racemic) [MDPV, (±)-3,4-methylenedioxypyrovalerone HCl, reference compound], the “Effect on ICSS, drug alone” value in test [1] (3.2 mg/kg MDPV vs vehicle + vehicle) is on record as “facilitated ICSS across a broad range of frequencies (1.75–2.05 log Hz)”.
